The list is not random: actives were taken first. Their share in the collection is about 4.8%.
HSF1 inh: HSF1 inhibition; AID 2098; activity change, negative = inhibition, % at 7.5 µM (by protocol); actives 0.77% (n = 300,000); NIH3T3-HGL HSE-luciferase, MG132-induced, luminescence 8 h; hits give low values;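 active = more than half of replicate wells show activity change below -50%, luminescence cut by over half; inconclusive = some wells, but at most half, below -50%; inactive = no replicate well below -50%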;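 note: luciferase reports HSF-1 transcriptional activity via heat shock element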
697 NFkB inh: lowers PMA/ionomycin-induced NF-kB signal in 697 B cells; actives 0.33% (n = 330,000); 697 B-cell NF-kB luciferase reporter, 16 h; inhibition, % at 4 µM; in the data active = inhibition above about 35%
HSF1 activator: increases HSF-1 driven luciferase reporter signal; NIH3T3-HGL HSF-1 luciferase reporter, MG132, 8 h; 100% = twice DMSO control signal; activation, % at 9 µM; actives 1.7% (n = 300,000);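 active = mean replicate activation of at least 50% with a set share of replicates each reaching 50%; inconclusive = only one of those two conditions met; inactive = mean below 50% and too few replicates reaching it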
T cruzi inh: T. cruzi replication inhibition | T. cruzi beta-gal in NIH3T3, luminescence, 90 h | inhibition, % (no concentration beside the values) | actives 1.4% (n = 300,000) | AID 1885;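 active = mean inhibition across valid replicates above about 55%, limit read from the data; inconclusive = mean below that limit but half or more replicates reach it; inactive = mean below it, under half of replicates reach it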;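 note: signal also drops with host cell toxicity which is not excluded here; higher percent means less beta-gal luminescence so fewer parasites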
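Incubation – ≥90 h infection period, 3 h prior cell attachment · System – NIH/3T3 fibroblasts plus reporter T. cruzi · Doses – compound pinned at 50 nL/well, DMSO · Read-out basis – percent inhibition of parasite-derived β-gal signal · Signal – luminescent β-galactosidase signal after 60 min lysis · Also added – 5000 T. cruzi trypomastigotes/well · Medium – Low-serum DMEM with 2% FBS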
Jurkat NFkB inh: lowers PMA/ionomycin-induced NF-kB signal in Jurkat cells; PMA/ionomycin-induced NF-kB luciferase reporter, luminescence; AID 435003; inhibition, % at 4 µM; actives 0.53% (n = 330,000); in the data active = inhibition above about 50%
GPR7 antag: human neuropeptides B/W receptor 1 antagonism; P48145; GPR7-expressing cells, fluorescence antagonist assay; inhibition, % at 4.4 µM; actives 1.1% (n = 290,000); in the data active = inhibition above about 16%, passing the limit was not always enough;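 note: cells stimulated with the agonist NPW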
Target sequence (P48145 whole entry, looked up): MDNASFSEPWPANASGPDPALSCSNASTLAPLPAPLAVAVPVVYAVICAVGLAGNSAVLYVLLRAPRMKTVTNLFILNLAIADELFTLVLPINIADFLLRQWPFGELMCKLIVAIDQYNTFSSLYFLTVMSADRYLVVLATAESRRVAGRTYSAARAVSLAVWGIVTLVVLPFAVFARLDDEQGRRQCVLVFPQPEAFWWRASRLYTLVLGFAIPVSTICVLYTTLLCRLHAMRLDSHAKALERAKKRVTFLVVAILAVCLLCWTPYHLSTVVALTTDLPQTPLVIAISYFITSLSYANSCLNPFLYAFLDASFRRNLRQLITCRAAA
697 NFkB conf: lowers PMA/ionomycin-induced NF-kB signal in 697 B cells; 697 B-cell NF-kB luciferase, 16 h; actives 35% (n = 2,000); AID 449746; shares compounds with 697 NFkB inh; inhibition, % at 4 µM; in the data active = inhibition mostly above about 28%, no sharp cut-off; inactive = mostly below about 22%
Of the large screens only hits and unclear results are named; the others gave an inactive call (follow-up assays come after a bar, where shown); ! = not confirmed by another sample.

CN(C)c1cc[n+](Cc2c(Cl)cccc2Cl)cc1	697 NFkB inh 45 | 697 NFkB conf 39
O=C(CCN=C1NS(=O)(=O)c2ccccc21)Nc1ccc(F)cc1Cl	none (no result: HSF1 inh, HSF1 activator, T cruzi inh, GPR7 antag)
Cc1cccc(/C=N/NC(=O)c2ccc3c(c2)OCCO3)c1O	none | 697 NFkB conf inactive
Cc1ccc(C(=O)NCC(C)NC(=O)c2ccc(C)c(C)c2)cc1C (stereo not given)	none (no result: GPR7 antag)
CC(=O)OC1CSC2c3ccccc3C(=O)N2Cc2sccc21 (stereo not given)	none
CCOc1ccc(S(=O)(=O)NCc2ccncc2)cc1NC(=O)c1ccccc1	697 NFkB inh 45.5 (no result: GPR7 antag) | 697 NFkB conf 84.4
CCc1ccc2oc(-c3cccc(N)c3)nc2c1	none | 697 NFkB conf inactive
COC(=O)c1ccccc1NC(=S)NC(=O)c1ccc2c(c1)OCO2	697 NFkB inh 46 | 697 NFkB conf inactive
COc1ccc2nc(NC(=O)c3ccccc3O)sc2c1	HSF1 activator 102.8 | 697 NFkB conf inactive
CC(C)(C)S(=O)(=O)c1ccc(S(=O)(=O)C(C)(C)C)s1	none
COc1ccc(CNC(=O)C(=O)NCCCn2ccnc2)cc1	697 NFkB inh 38 | 697 NFkB conf inactive
Cc1ccc(N=Nc2ccc(O)cc2)c(Br)c1	HSF1 activator 61.5 | 697 NFkB conf inactive
Cc1ccc(-c2cc3nc(C)cc(NCc4ccco4)n3n2)cc1	none | 697 NFkB conf inactive
COc1ccc(NC(=O)C2C(=O)NC3(C)CC2c2ccccc2O3)cc1 (stereo not given)	none
CCN1C(=O)c2cccc3c(S(=O)(=O)Nc4ccccn4)ccc1c23	697 NFkB inh 58 | 697 NFkB conf 54
COc1ccc(/C=C(\C#N)C(=O)NC2CCS(=O)(=O)C2)cc1OC (stereo not given)	none
Cc1ccc(-c2cn(-c3ccccc3)c3[n+]2CCCS3)cc1	697 NFkB inh 56.4! | 697 NFkB conf 35.5
O=C(Nc1ccc(N2CCCC2)cc1)c1cccc(F)c1	none | 697 NFkB conf inactive
Cc1ccc2c(c1)COc1c3ccc(C(=O)NCCO)cc3nn1-2	none (no result: GPR7 antag) | 697 NFkB conf inactive
CCOC(=O)Cc1cc(-c2ccccc2)nc2ccc3ccccc3c12	none
Clc1cccc(-c2cc3nc4c(c(NCc5ccco5)n3n2)CCCC4)c1	HSF1 activator 58 | 697 NFkB conf inactive
C/C=C/c1ccc(OCC(O)CNCCc2ccc(OC)cc2)c(OC)c1 (stereo not given)	none

High-throughput results from PubChem.
